Reference: ChEMBL document CHEMBL1165943, “Design and synthesis of new anticancer pyrimidines with multiple-kinase inhibitory effect” (Bioorg Med Chem, 2010)

Tests used:
DU-145 = assay: Growth inhibition of human DU145 cells after 48 hrs by sulforhodamine B assay; format: functional, cell-based; details: for CC50: read-out: LC50 (the source's name)
In short: (§1)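 Cells grown in RPMI 1640 with 5% FBS and 2 mM L-glutamine, seeded at 5,000–40,000 cells/well according to doubling time. After 24 h, time-zero plates are TCA-fixed. Five concentrations (10-fold or ½log dilutions, DMSO stocks) are applied for 48 h at 37 °C, 5% CO₂. Cells are TCA-fixed, SRB-stained and read at 515 nm. IC₅₀ is taken from [(Ti−Tz)/(C−Tz)]×100 = 50.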

NCI-H322M = assay: Cytotoxicity against human NCI-H322M cells assessed as cell growth at 0.01 uM after 48 hrs by sulforhodamine B assay; format: functional; details: read-out: Activity
NCI-H522 [1] = assay: Cytotoxicity against human NCI-H522 cells assessed as cell growth at 100 nM after 48 hrs by sulforhodamine B assay; format: functional; details: NCI-H522, 48 h, read-out: Activity
SF-539 [2] = assay: Cytotoxicity against human SF539 cells assessed as cell growth at 1 uM after 48 hrs by sulforhodamine B assay; format: functional; details: SF-539, 48 h, read-out: Activity
HOP-62 = assay: Cytotoxicity against human HOP62 cells assessed as cell growth at 0.01 uM after 48 hrs by sulforhodamine B assay; format: functional; details: HOP-62, 48 h, read-out: Activity
HCT-15 = assay: Cytotoxicity against human HCT15 cells assessed as cell growth at 10 uM after 48 hrs by sulforhodamine B assay; format: functional; details: HCT-15, 48 h, read-out: Activity
NCI-H522 [3] = assay: Cytotoxicity against human NCI-H522 cells assessed as cell growth at 10 uM after 48 hrs by sulforhodamine B assay; format: functional; details: NCI-H522, 48 h, read-out: Activity
LOX IMVI = assay: Cytotoxicity against human LOXIMVI cells assessed as cell growth at 10 uM after 48 hrs by sulforhodamine B assay; format: functional; details: read-out: Activity
A498 [4] = assay: Cytotoxicity against human A498 cells assessed as cell growth at 1 uM after 48 hrs by sulforhodamine B assay; format: functional; details: A498, 48 h, read-out: Activity
In short: (§2)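 Cells grown in RPMI 1640 with 5% FBS and 2 mM L-glutamine, seeded at 5,000–40,000 cells/well by doubling time. Time-zero plates TCA-fixed after 24 h. Five concentrations (10-fold or half-log dilutions from DMSO stock) added; 48 h at 37 °C, 5% CO2. Cold TCA fixation (final 10%, 60 min, 4 °C), 0.4% SRB stain, dye solubilized in 10 mM trizma base, A515.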

OVCAR-3 = assay: Cytotoxicity against human OVCAR-3 cells assessed as cell growth at 10 uM after 48 hrs by sulforhodamine B assay; format: functional; details: OVCAR-3, 48 h, read-out: Activity
Malme-3M = assay: Cytotoxicity against human MALME-3M cells assessed as cell growth at 0.01 uM after 48 hrs by sulforhodamine B assay; format: functional; details: read-out: Activity
NCI/ADR-RES [5] = assay: Cytotoxicity against human NCI/ADR-RES cells assessed as cell growth at 100 nM after 48 hrs by sulforhodamine B assay; format: functional; details: read-out: Activity
UACC-62 = assay: Growth inhibition of human UACC62 cells after 48 hrs by sulforhodamine B assay; format: functional, cell-based; details: UACC-62, 48 h; in short: as §1
COLO 205 = assay: Growth inhibition of human COLO205 cells after 48 hrs by sulforhodamine B assay; format: functional, cell-based; details: COLO 205, 48 h; for CC50: read-out: LC50 (the source's name)
In short: (§3)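 Five-dose SRB assay. Cells in RPMI 1640 with 5% FBS and 2 mM L-glutamine were seeded at 5,000–40,000 cells/well, with a TCA-fixed time-zero plate (Tz) taken at 24 h. Compound stocks were in DMSO, serially diluted 10-fold or ½-log to five concentrations, and incubated 48 h at 37 °C. Plates were stained with SRB and read at 515 nm. IC₅₀ was taken where [(Ti−Tz)/(C−Tz)]×100 = 50.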

SF-295 = assay: Cytotoxicity against human SF295 cells assessed as cell growth at 100 nM after 48 hrs by sulforhodamine B assay; format: functional; details: SF-295, 48 h, read-out: Activity
A549 = assay: Growth inhibition of human A549 cells after 48 hrs by sulforhodamine B assay; format: functional, cell-based; details: A549, 48 h; for CC50: read-out: LC50 (the source's name); in short: as §3
SF-539 [6] = assay: Cytotoxicity against human SF539 cells assessed as cell growth at 0.01 uM after 48 hrs by sulforhodamine B assay; format: functional; details: SF-539, 48 h, read-out: Activity
M14 = assay: Cytotoxicity against human M14 cells assessed as cell growth at 0.001 uM after 48 hrs by sulforhodamine B assay; format: functional; details: M14, 48 h, read-out: Activity
K562 [7] = assay: Cytotoxicity against human K562 cells assessed as cell growth at 1 uM after 48 hrs by sulforhodamine B assay; format: functional; details: K562, 48 h, read-out: Activity
NCI-H460 = assay: Cytotoxicity against human NCI-H460 cells assessed as cell growth at 1 uM after 48 hrs by sulforhodamine B assay; format: functional; details: NCI-H460, 48 h, read-out: Activity
NCI-H23 = assay: Cytotoxicity against human NCI-H23 cells assessed as cell growth at 0.01 uM after 48 hrs by sulforhodamine B assay; format: functional; details: NCI-H23, 48 h, read-out: Activity
OVCAR-4 [8] = assay: Cytotoxicity against human OVCAR4 cells assessed as cell growth at 0.001 uM after 48 hrs by sulforhodamine B assay; format: functional; details: OVCAR-4, 48 h, read-out: Activity
SF-539 [9] = assay: Cytotoxicity against human SF539 cells assessed as cell growth at 100 nM after 48 hrs by sulforhodamine B assay; format: functional; details: SF-539, 48 h, read-out: Activity
MOLT-4 = assay: Growth inhibition of human MOLT4 cells after 48 hrs by sulforhodamine B assay; format: functional, cell-based; details: MOLT-4, 48 h; for CC50: read-out: LC50 (the source's name); in short: as §1
NCI/ADR-RES [10] = assay: Cytotoxicity against human NCI/ADR-RES cells assessed as cell growth at 0.01 uM after 48 hrs by sulforhodamine B assay; format: functional; details: read-out: Activity
SN12C = assay: Growth inhibition of human SN12C cells after 48 hrs by sulforhodamine B assay; format: functional, cell-based; details: for CC50: read-out: LC50 (the source's name); in short: as §1
SK-MEL-5 = assay: Cytotoxicity against human SK-MEL-5 cells assessed as cell growth at 100 nM after 48 hrs by sulforhodamine B assay; format: functional; details: SK-MEL-5, 48 h, read-out: Activity
OVCAR-4 [11] = assay: Growth inhibition of human OVCAR4 cells after 48 hrs by sulforhodamine B assay; format: functional, cell-based; details: for CC50: read-out: LC50 (the source's name); in short: as §1
A498 [12] = assay: Cytotoxicity against human A498 cells assessed as cell growth at 100 nM after 48 hrs by sulforhodamine B assay; format: functional; details: A498, 48 h, read-out: Activity; in short: as §2
K562 [13] = assay: Cytotoxicity against human K562 cells assessed as cell growth at 0.01 uM after 48 hrs by sulforhodamine B assay; format: functional; details: K562, 48 h, read-out: Activity

## CC(=O)c1ccccc1-c1ccc(-c2ccnc(NC(=O)Nc3cc(N4CCOCC4)cc(C(F)(F)F)c3)n2)cn1
DU-145; Homo sapiens, DU-145, 48 h
  TGI: > 100 µM
  CC50: > 100 µM
DU-145; du-145
  IC50: Not Active
NCI-H322M
  growth at 0.01 µM: 108%
NCI-H522 [1]
  growth at 0.1 µM: 101%
SF-539 [2]
  growth at 1 µM: 45%
HOP-62
  growth at 0.01 µM: 100%
HCT-15
  growth at 10 µM: 87%
NCI-H522 [3]
  growth at 10 µM: 40%
LOX IMVI
  growth at 10 µM: 93%
A498 [4]
  growth at 1 µM: 83%
OVCAR-3
  growth at 10 µM: 51%
Malme-3M
  growth at 0.01 µM: 103%
NCI/ADR-RES [5]
  growth at 0.1 µM: 75%
UACC-62
  GI50: > 100 µM
  IC50: > 100 µM
  LC50 (concentration causing 50% net cell kill): > 100 µM
  TGI: > 100 µM
COLO 205
  GI50: > 63.2 µM
  IC50: > 100 µM
  TGI: > 100 µM
  CC50: > 100 µM
SF-295
  growth at 0.1 µM: 88%
A549
  GI50: > 100 µM
  IC50: > 100 µM
  TGI: > 100 µM
  CC50: > 100 µM
SF-539 [6]
  growth at 0.01 µM: 107%
M14
  growth at 0.001 µM: 94%
K562 [7]
  growth at 1 µM: 79%
NCI-H460
  growth at 1 µM: 61%
NCI-H23
  growth at 0.01 µM: 99%
OVCAR-4 [8]
  growth at 0.001 µM: 110%
SF-539 [9]
  growth at 0.1 µM: 88%
MOLT-4
  GI50: > 100 µM
  IC50: > 100 µM
  TGI: > 100 µM
  CC50: > 100 µM
NCI/ADR-RES [10]
  growth at 0.01 µM: 98%
SN12C
  GI50: 1.27 µM
  IC50: > 100 µM
  TGI: > 100 µM
  CC50: > 100 µM
SK-MEL-5
  growth at 0.1 µM: 84%
OVCAR-4 [11]; Homo sapiens, OVCAR-4, 48 h
  TGI: > 100 µM
  CC50: > 100 µM
OVCAR-4 [11]; ovcar-4
  IC50: Not Active
A498 [12]
  growth at 0.1 µM: 72%
K562 [13]
  growth at 0.01 µM: 75%

## CC(=O)Nc1cccc(-c2ccc(-c3ccnc(NC(=O)Nc4cc(C(F)(F)F)cc(C(F)(F)F)c4)n3)cn2)c1.Cl
DU-145; Homo sapiens, DU-145, 48 h
  GI50: 6.57 µM
  TGI: 19.6 µM
  CC50: 47 µM
DU-145; Homo sapiens, DU-145, 48 h, read-out: IC50
  IC50: 6.57 µM
NCI-H322M
  growth at 0.01 µM: 88%
NCI-H522 [1]
  growth at 0.1 µM: 72%
SF-539 [2]
  growth at 1 µM: 37%
HOP-62
  growth at 0.01 µM: 92%
HCT-15
  growth at 10 µM: -86%
NCI-H522 [3]
  growth at 10 µM: -73%
LOX IMVI
  growth at 10 µM: 4%
A498 [4]
  growth at 1 µM: 41%
OVCAR-3
  growth at 10 µM: 100%
Malme-3M
  growth at 0.01 µM: 88%
NCI/ADR-RES [5]
  growth at 0.1 µM: 93%
UACC-62
  GI50: 2.86 µM
  IC50: 2.86 µM
  LC50 (concentration causing 50% net cell kill): 35.7 µM
  TGI: 12.7 µM
COLO 205
  GI50: 11 µM
  IC50: 11 µM
  TGI: > 100 µM
  CC50: > 100 µM
SF-295
  growth at 0.1 µM: 57%
A549
  GI50: 1.48 µM
  IC50: 1.48 µM
  TGI: 12.6 µM
  CC50: 41.9 µM
SF-539 [6]
  growth at 0.01 µM: 78%
M14
  growth at 0.001 µM: 94%
K562 [7]
  growth at 1 µM: -1%
NCI-H460
  growth at 1 µM: -14%
NCI-H23
  growth at 0.01 µM: 92%
OVCAR-4 [8]
  growth at 0.001 µM: 32%
SF-539 [9]
  growth at 0.1 µM: 86%
MOLT-4
  GI50: 1.98 µM
  IC50: 1.98 µM
  TGI: > 100 µM
  CC50: > 100 µM
NCI/ADR-RES [10]
  growth at 0.01 µM: 94%
SN12C
  GI50: 9.29 µM
  IC50: 9.29 µM
  TGI: 23.8 µM
  CC50: 57.7 µM
SK-MEL-5
  growth at 0.1 µM: 73%
OVCAR-4 [11]; Homo sapiens, OVCAR-4, 48 h
  GI50: 1.57 µM
  TGI: 11.1 µM
  CC50: 39 µM
OVCAR-4 [11]; Homo sapiens, OVCAR-4, 48 h, read-out: IC50
  IC50: 1.57 µM
A498 [12]
  growth at 0.1 µM: 64%
K562 [13]
  growth at 0.01 µM: 32%
